Experimental data reported in ChEMBL document CHEMBL1127592, “Synthesis and SAR studies of novel triazolopyrimidine derivatives as potent, orally active angiotensin II receptor antagonists” (J Med Chem, 1994).

Tests used:
Rattus norvegicus [1] = assay: Change in systolic arterial blood pressure in renal artery ligated hypertensive rats, orally dosed at 10 mg/kg; format: functional; settings: route oral
Method in brief: (§1)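 Conscious male CD Sprague-Dawley rats (250-270 g) with left renal artery ligated several days earlier under ketamine. Single oral gavage, 3-8 rats/group. Systolic pressure by indirect tail-cuff sphygmomanometry before and 3 h post-dose; change reported as SAP decrease at 3 h, mean ± SEM.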

[2] = biological target: T1, Type-1 angiotensin II receptor B (Rattus norvegicus, UniProt P29089); assay: Displacement of [125I]-Sar1-Ile8-A II from rat adrenal Angiotensin-1 (AT-1) receptor
T1 sequence (P29089 whole entry): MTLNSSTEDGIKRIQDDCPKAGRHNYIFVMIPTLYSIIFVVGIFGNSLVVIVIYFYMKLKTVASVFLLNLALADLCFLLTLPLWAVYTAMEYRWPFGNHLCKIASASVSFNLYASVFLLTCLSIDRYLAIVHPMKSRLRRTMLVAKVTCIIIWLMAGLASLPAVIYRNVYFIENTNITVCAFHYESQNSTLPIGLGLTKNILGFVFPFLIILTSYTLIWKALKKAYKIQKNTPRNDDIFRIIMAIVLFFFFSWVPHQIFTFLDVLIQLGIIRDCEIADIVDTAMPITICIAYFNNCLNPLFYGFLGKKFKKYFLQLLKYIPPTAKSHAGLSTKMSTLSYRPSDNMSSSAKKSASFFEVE

Rattus norvegicus [3] = assay: Change in mean arterial blood pressure in renal artery ligated hypertensive rats, orally dosed at 1 mg/kg; format: functional; settings: route oral
Method in brief: (§2)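 Male CD Sprague-Dawley rats (250-270 g), left renal artery ligated under ketamine (100 mg/kg ip); catheterized for direct recording 2-3 days before test. Single oral gavage, 3-7 rats/group. MAP recorded before and for 16 h after dosing; value is maximal MAP decrease, mean ± SEM; decrease under 15 mmHg counted as no effect.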

[4] = biological target: T2, Type-2 angiotensin II receptor (Rattus norvegicus, UniProt P35351); assay: In vitro binding affinity against angiotensin-2 (AT-2) receptor in rat adrenal
T2 sequence (P35351 whole entry): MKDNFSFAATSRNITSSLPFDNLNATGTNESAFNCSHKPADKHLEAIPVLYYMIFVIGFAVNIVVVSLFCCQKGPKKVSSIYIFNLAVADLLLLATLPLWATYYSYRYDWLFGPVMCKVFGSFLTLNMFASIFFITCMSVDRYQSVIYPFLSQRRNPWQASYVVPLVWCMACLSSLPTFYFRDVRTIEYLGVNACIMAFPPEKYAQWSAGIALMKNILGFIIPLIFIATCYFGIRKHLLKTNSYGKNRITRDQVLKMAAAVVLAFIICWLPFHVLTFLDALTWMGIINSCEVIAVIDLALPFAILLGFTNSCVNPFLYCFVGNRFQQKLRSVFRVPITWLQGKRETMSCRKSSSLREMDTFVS
Method in brief: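 Rat adrenal membranes (25-40 μg protein) in Tris-HCl 50 mM, MgCl2 5 mM, 0.25% BSA, pH 7.2, with 0.2 nM [125I]Sar1-Ile8-AII and drug at 10^-9 to 10^-4 M, 60 min, 25 °C. 20 mM DTT included or omitted to separate AT1 and AT2 binding. Nonspecific binding with 1 μM AII; filtration. IC50 by log-logit, Ki by LIGAND; one experiment in triplicate.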

Rattus norvegicus [5] = assay: Compound at a dose of 1 mg/kg was administered orally and evaluated for change in mean arterial blood pressure in renal artery ligated hypertensive rats; format: functional; settings: route oral; method in brief: as §2
Rattus norvegicus [6] = assay: Compound at a dose of 10 mg/kg was administered orally and evaluated for change in systolic arterial blood pressure in renal artery ligated hypertensive rats; format: functional; settings: route oral; method in brief: as §1

SMILES | Ki [2] [µM] | Ki [4] [µM] | Change in blood pressure (Rattus norvegicus [1]) [mmHg] | Change in blood pressure (Rattus norvegicus [3]) [mmHg] | Change in blood pressure (Rattus norvegicus [5]) [mmHg] | Change in blood pressure (Rattus norvegicus [6]) [mmHg]
CCCc1ncn2ncnc2c1Cc1ccc(-c2ccccc2-c2nn[nH]n2)cc1 | 0.05 |  | -20 |  |  | 
CCCc1nc(COC)n2nc(O)nc2c1Cc1ccc(-c2ccccc2-c2nn[nH]n2)cc1 | 0.092 |  | -88.7 | -18.5 |  | 
CCCc1nc(C)n2c(=O)n(CC(=O)OCC)nc2c1Cc1ccc(-c2ccccc2-c2nn[nH]n2)cc1 | 0.012 |  | -71.7 | -21.6 |  | 
CCCc1ncn2nc(O)nc2c1Cc1ccc(-c2ccccc2-c2nn[nH]n2)cc1 | 0.046 |  | -38.3 | -17.9 |  | 
CCCc1nc(SC)n2c(O)nnc2c1Cc1ccc(-c2ccccc2-c2nn[nH]n2)cc1 |  |  | -15.6 |  |  | 
Cc1nc(C2CC2)c(Cc2ccc(-c3ccccc3-c3nn[nH]n3)cc2)c2nc(O)nn12 | 0.082 |  | -51.1 | -12.3 |  | 
CCCc1nc(C)n2nc(S(=O)(=O)NC)nc2c1Cc1ccc(-c2ccccc2-c2nn[nH]n2)cc1 | 0.139 |  | -37.2 | -14.1 |  | 
CCCCc1nc(C)n2nc(O)nc2c1Cc1ccc(-c2ccccc2C(=O)O)cc1 | 0.622 |  | -23.5 |  |  | 
CCc1nc(C)n2nc(O)nc2c1Cc1ccc(-c2ccccc2-c2nn[nH]n2)cc1 | 0.035 |  | -72.8 | -20.1 |  | 
CCCc1nc(C)n2nc(OC)nc2c1Cc1ccc(-c2ccccc2-c2nn[nH]n2)cc1 | 0.027 |  | -26.2 |  |  | 
CCCc1nc(CO)n2nc(O)nc2c1Cc1ccc(-c2ccccc2-c2nn[nH]n2)cc1 | 0.01 |  | -40.6 | -21.5 |  | 
CCCc1nc(C)n2nc(S(=O)(=O)N(C)C)nc2c1Cc1ccc(-c2ccccc2-c2nn[nH]n2)cc1 | 0.185 |  | -7.2 |  |  | 
CCCc1nc(C)n2nc(N)nc2c1Cc1ccc(-c2ccccc2-c2nn[nH]n2)cc1 | 0.001 |  | -77.2 | -33.4 |  | 
CCCc1nc(C)n2nc(CC)nc2c1Cc1ccc(-c2ccccc2-c2nn[nH]n2)cc1 | 0.008 |  | -69 | -8.9 |  | 
CCCc1nc(CC)n2nc(O)nc2c1Cc1ccc(-c2ccccc2-c2nn[nH]n2)cc1 | 0.225 |  | -75.8 | -46.5 |  | 
CCCc1nc(COC)n2nc(C)nc2c1Cc1ccc(-c2ccccc2-c2nn[nH]n2)cc1 | 0.111 |  | -44.4 | -21.8 |  | 
CCCCc1nc(C)n2c(S)nnc2c1Cc1ccc(-c2ccccc2-c2nn[nH]n2)cc1 | 0.106 |  | -86.3 | -24.3 |  | 
CCCc1nc(C)n2nc(C)nc2c1Cc1ccc(-c2ccccc2-c2nn[nH]n2)cc1 | 0.032 |  | -71.8 | -17.9 |  | 
CCCc1nc(C)n2nc(SCC(=O)OCC)nc2c1Cc1ccc(-c2ccccc2-c2nn[nH]n2)cc1 | 0.099 |  | -26.4 |  |  | 
CCCc1nc(C)n2c(O)nnc2c1Cc1ccc(NC(=O)c2ccccc2S(=O)(=O)O)cc1 | 0.041 |  | -18.3 |  |  | 
CCCCc1nc(C)n2nc(O)nc2c1Cc1ccc(-c2ccccc2-c2nn[nH]n2)cc1 | 0.03 |  | -91.5 | -22.1 |  | 
CCCc1nc(C)n2c(S)nnc2c1Cc1ccc(-c2ccccc2-c2nn[nH]n2)cc1 | 0.127 |  | -90.2 | -22.4 |  | 
CCCc1nc(C)n2nc(C(=O)OCC)nc2c1Cc1ccc(-c2ccccc2-c2nn[nH]n2)cc1 | 0.023 |  | -76.7 | -14.9 |  | 
CCCc1nc(C)n2nc(CO)nc2c1Cc1ccc(-c2ccccc2-c2nn[nH]n2)cc1 | 0.005 |  | -62.5 | -25.4 |  | 
CCCc1nc(C)n2nc(-c3ccccc3)nc2c1Cc1ccc(-c2ccccc2-c2nn[nH]n2)cc1 | 0.175 |  | -48.2 | -13.3 |  | 
CCCc1nc(C)n2nc(NCC(=O)OCC)nc2c1Cc1ccc(-c2ccccc2-c2nn[nH]n2)cc1 | 0.032 |  | -73.6 | -5.7 |  | 
CCCCc1nc(Cl)c(CO)n1Cc1ccc(-c2ccccc2-c2nnn[nH]2)cc1 [LOSARTAN] |  |  | -104.2 | -32.9 |  | 

The remaining compounds from weak to strong by Ki [2], led by results:

Ki [2] [µM] | Ki [4] [µM] | SMILES | Change in blood pressure (Rattus norvegicus [1]) [mmHg] | Change in blood pressure (Rattus norvegicus [3]) [mmHg] | Change in blood pressure (Rattus norvegicus [5]) [mmHg] | Change in blood pressure (Rattus norvegicus [6]) [mmHg]
0.659 |  | CCCc1nc(CCC)n2nc(O)nc2c1Cc1ccc(-c2ccccc2-c2nn[nH]n2)cc1 | -72.6 | -22.2 |  | 
0.174 |  | CCCc1nc(C)n2nc(SC)nc2c1Cc1ccc(-c2ccccc2-c2nn[nH]n2)cc1 | -32.2 | -11.8 |  | 
0.147 |  | CCCc1nc(C)n2nc(C(F)(F)F)nc2c1Cc1ccc(-c2ccccc2-c2nn[nH]n2)cc1 | -11.8 |  |  | 
0.053 |  | CCCc1nc(C)n2c(=O)n(C)nc2c1Cc1ccc(-c2ccccc2-c2nn[nH]n2)cc1 | -48.8 | -25.1 |  | 
0.035 |  | CCCc1nc(C)n2nc(C(=O)O)nc2c1Cc1ccc(-c2ccccc2-c2nn[nH]n2)cc1 | -36.4 | -13.4 |  | 
0.027 |  | CCCc1nc(CO)n2nc(C)nc2c1Cc1ccc(-c2ccccc2-c2nn[nH]n2)cc1 | -21.4 |  |  | 
0.024 | 79.2 | CCCc1nc(C)n2[nH]c(=O)nc2c1Cc1ccc(-c2ccccc2-c2nnn[nH]2)cc1 |  |  | -39.6 | -92.2
0.015 |  | CCCc1nc(C)n2nc(COC)nc2c1Cc1ccc(-c2ccccc2-c2nn[nH]n2)cc1 | -73.1 | -13.2 |  | 
0.012 |  | CCCc1nc(C)n2ncnc2c1Cc1ccc(-c2ccccc2-c2nn[nH]n2)cc1 | -89.7 | -20.1 |  | 
0.011 |  | CCCc1nc(C)n2nc(S(N)(=O)=O)nc2c1Cc1ccc(-c2ccccc2-c2nn[nH]n2)cc1 | -61.3 | -14.5 |  | 
0.01 |  | CCCc1nc(C)n2cnnc2c1Cc1ccc(-c2ccccc2-c2nn[nH]n2)cc1 | -77.2 | -24.2 |  | 
0.01 |  | CCCc1nc(C)n2c(O)nnc2c1Cc1ccc(-c2ccccc2-c2nn[nH]n2)cc1 | -87.5 | -44.6 |  | 
0.01 |  | CCCc1nc(C)n2nc(S)nc2c1Cc1ccc(-c2ccccc2-c2nn[nH]n2)cc1 | -57.8 | -19.7 |  | 
0.009 |  | CCCc1nc(C)n2nc(CC(=O)OCC)nc2c1Cc1ccc(-c2ccccc2-c2nn[nH]n2)cc1 | -84 | -18.1 |  | 
0.006 |  | CCCc1nc(C)n2c(=O)n(CCO)nc2c1Cc1ccc(-c2ccccc2-c2nn[nH]n2)cc1 | -67.9 | -25.6 |  | 
0.005 |  | CCCc1nc(C)n2nc(NC)nc2c1Cc1ccc(-c2ccccc2-c2nn[nH]n2)cc1 | -65.3 | -23.6 |  | 
